# Measured values taken from PubChem BioAssay AID492966 (Southern Research Specialized Biocontainment Screening …, 2010).
# The source made the active and inactive calls.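 How the source made its calls: active means compounds that block at least half of the virus-caused cell damage; inactive means the rest.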
# System: HEp-2 RSV Long CPE inhibition, luminescence
# Test: antiviral activity against RSV Long – cell-based, HEp-2, luminescence, synthesized compounds, set 3, dose response (AID 492966)
# How it was run: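 Test system: RSV Long-infected HEp-2 cells | Probe or stimulus: RSV strain Long at multiplicity of infection 0.45 | Incubation: Compound and virus exposure six days at 37 °C | Technique: Luminescent CPE readout | Read-out basis: % CPE inhibition and IC50 from bounded 4-parameter fit | Control set: Uninfected cell-only wells and infected virus-only wells, per plate | Replicates: Triplicate wells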
row,IC50,Compound
1,> 50 µM (inactive),O=C(Nc1ccc(Cl)cc1Cl)[C@@H]1CCCN1S(=O)(=O)c1cccc2cccnc12
2,> 50 µM (inactive),Cc1ccc(NC(=O)[C@@H]2CCCN2S(=O)(=O)c2cccc3cccnc23)cc1
3,16.5 µM,Cc1ccccc1NC(=O)[C@@H]1CCCN1S(=O)(=O)c1cccc2cccnc12
